≈ marks a conversion by molar mass, not a printed value.
Assays:
Assay type in all cases: functional
Staphylococcus aureus [1] = test: Antimicrobial activity against fluoroquinolone-resistant Staphylococcus aureus SA1199B
In short: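 S. aureus SA-1199B, which overexpresses the NorA MDR efflux pump. MIC determined by the standard dilution method for aerobically growing bacteria.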

Staphylococcus aureus [2] = test: Inhibition of NorA pump in fluoroquinolone-resistant Staphylococcus aureus SA1199B assessed as drug level causing reduction of Norfloxacin MIC
In short: (§1)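 SA-1199B, which overexpresses NorA, tested by dilution MIC. Norfloxacin MIC measured with and without added test agent. Potentiation expressed as the fold reduction of the norfloxacin MIC relative to norfloxacin alone, at the stated agent concentration.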

Staphylococcus aureus [3] = test: Inhibition of NorA pump in fluoroquinolone-resistant Staphylococcus aureus SA1199B assessed as drug level causing 4-fold reduction of Norfloxacin MIC; in short: as §1
Staphylococcus aureus [4] = test: Inhibition of NorA pump in fluoroquinolone-resistant Staphylococcus aureus SA1199B assessed as drug level causing 16-fold reduction of Norfloxacin MIC; in short: as §1
Staphylococcus aureus [5] = test: Inhibition of NorA pump in fluoroquinolone-resistant Staphylococcus aureus SA1199B assessed as drug level causing 8-fold reduction of Norfloxacin MIC; in short: as §1
Staphylococcus aureus [6] = test: Inhibition of NorA pump in fluoroquinolone-resistant Staphylococcus aureus SA1199B assessed as drug level causing 2-fold reduction of Norfloxacin MIC; in short: as §1

For `CCn1cc(C(=O)O)c(=O)c2cc(F)c(N3CCNCC3)cc21` [NORFLOXACIN], the MIC (Staphylococcus aureus [1]) was 100 µM (≈ 31.9 µg/mL).

With `COc1ccc(CCC(=O)NCCc2ccc(O)c(O)c2)cc1OC` the Activity (Staphylococcus aureus [2]) was 290 µM.

In the case of `COc1ccc(/C=C/C(=O)NCCc2c[nH]c3ccccc23)cc1OC`, the Activity (Staphylococcus aureus [3]) is reported as 29 µM, the MIC (Staphylococcus aureus [1]) is reported as greater than 366 µM and the Activity (Staphylococcus aureus [4]) is reported as 286 µM. The Activity (Staphylococcus aureus [5]) was 57 µM.

With `COc1cc(/C=C/C(=O)NCCc2ccc(O)c(O)c2)cc(OC)c1OC` the Activity (Staphylococcus aureus [3]) was 268 µM.

For `O=C(/C=C/c1ccc(O)c(O)c1)NCCc1ccc(O)c(O)c1`, the Activity (Staphylococcus aureus [3]) was 63 µM, the MIC (Staphylococcus aureus [1]) was no less than 406 µM and the Activity (Staphylococcus aureus [5]) was 317 µM.

For `COC(=O)[C@H]1[C@H]2C[C@@H]3c4[nH]c5cc(OC)ccc5c4CCN3C[C@H]2C[C@@H](OC(=O)c2cc(OC)c(OC)c(OC)c2)[C@@H]1OC` [RESERPINE], the MIC (Staphylococcus aureus [5]; Staphylococcus aureus, SA1199B) was 33 µM (≈ 20.1 µg/mL).

In the case of `O=C(/C=C/c1ccccc1)NCCc1ccc(O)c(O)c1`, the Activity (Staphylococcus aureus [3]) is reported as 70 µM, the MIC (Staphylococcus aureus [1]) is reported as greater than 452 µM and the Activity (Staphylococcus aureus [4]) is reported as 353 µM.

With `COc1ccc(/C=C/C(=O)NCCc2ccc(OC)c(OC)c2)cc1OC` the Activity (Staphylococcus aureus [6]) was 54 µM and the Activity (Staphylococcus aureus [5]) was 162 µM.

`COc1ccc(/C=C/C(=O)NCCc2cc(O)c(O)c(O)c2)cc1OC` was tested, and the MIC (Staphylococcus aureus [1]) was 356 µM (≈ 128 µg/mL) and the Activity (Staphylococcus aureus [2]) was 56 µM.

With `COc1ccc(/C=C/C(=O)NCCc2ccccc2)cc1OC` the Activity (Staphylococcus aureus [3]) was 322 µM.

Work on `COc1ccc(/C=C/C(=O)NCCc2ccc(O)c(O)c2)cc1OC` yielded an Activity (Staphylococcus aureus [3]) of 146 µM and an Activity (Staphylococcus aureus [5]) of 292 µM.

Source: ChEMBL document CHEMBL1139132, “N-caffeoylphenalkylamide derivatives as bacterial efflux pump inhibitors” (2007)
